Screens (PubChem)
Redox H2O2 prof – compounds producing H2O2 with reducing agent – biochemical, NIH compound library profiling, artefact control for MLSCN library redox annotation, primary screen | DTT-dependent redox cycling H2O2, phenol red/HRP absorbance; 100% = 100 µM peroxide control, 0% = buffer | activation, % at 10 µM | hit rate 0.03% among 200,000;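 active = activation of at least 50% relative to the plate's high and low controls in the primary single-dose screen; inactive = activation below 50%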;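 note: compound incubated with DTT at 0.8 mM final as the reducing agent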
ROMK primary – modulators of human ROMK potassium channel. P48048. Tet-inducible ROMK, thallium flux fluorescence; actives lie on both sides. B-score at 10 µM. hit rate 2% among 130,000;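 active = signal ratio slope over the read window, or its plate-corrected B-score, at least 3 SD from the plate mean, either direction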;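 note: B-score of the F/F0 ratio slope over 7 to 12 s after thallium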
bCat nuc transl – beta-catenin nuclear translocation modulation | HeLa beta-catenin nuclear translocation, immunofluorescence imaging | nuclear translocation activity, % at 5 µM | hit rate 0.3% among 190,000;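 active = nuclear translocation activity above 50% at 5 µM, with a well cell count of 50 or more; inconclusive = wells under 50 cells across six images, flagged as toxic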;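 note: per-cell ratio of nuclear to cytoplasmic median beta-catenin stain intensity; plate controls were DMSO negative control for no effect and GSK-3 inhibitor IX positive control for full effect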
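assay system = human HeLa cells, endogenous beta-catenin | times = compound treatment 24 h, 37°C, 5% CO2 | detection = Anti-beta-catenin immunofluorescence on PFA-fixed, Triton-permeabilized cells, DAPI nuclei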
MT stabilize HCS – stabilizes microtubules in HeLa cells; HeLa tubulin immunostaining HCS, 24 h; share of cells brighter than vehicle mean+2SD; % tubulin-high responders, % at 10 µM; hit rate 0.83% among 200,000;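 active = plate Z-score above 3 for both tubulin-high and condensed-nucleus cell shares, with cell loss under 80%, at 10 µM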;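 note: anti alpha tubulin signal scored within the nucleus-defined area of each cell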
Cl transport mod – modulators of human KCC2 chloride dependent transport | KCC2 cells, thallium flux FluoZin-2 fluorescence | B-score of Tl+ flux slope (higher = more flux/activation; lower = inhibition) at 10 µM | hit rate 2.2% among 190,000;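 active = thallium flux slope and its plate-corrected score both differing from the plate sample mean at a set confidence after two filtering rounds, in either direction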;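 note: slope of fluorescence scaled to starting intensity during 10 to 20 s after thallium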
KCC2 secondary – KCC2 (human) modulation, secondary assay | shares compounds with Cl transport mod | HEK293-KCC2, thallium flux, FluoZin2 fluorescence; hits give high values | normalised thallium flux (F/F0 slope) at 10 µM | hit rate 15% among 3,700;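 active = thallium flux slope above the same plate's solvent-only control mean plus 3 SD; inconclusive = the two replicate wells disagree; inactive = no significant difference from solvent-only control wells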
KCC2 bumet counter – bumetanide-insensitive thallium flux in KCC2 cells with ouabain, counter-screen; hit rate 49% among 3,700; HEK293-KCC2 + bumetanide/ouabain, thallium flux FluoZin2; hits give high values; shares compounds with Cl transport mod; normalized thallium flux at 10 µM; AID 1714;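 active = thallium entry rate above the same plate's blocked-transporter control wells by more than 3 SD; inconclusive = the two repeat wells disagree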;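 note: raw slope of fluorescence over initial fluorescence between 10 and 20 s after thallium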
KCC2 secondary2 – confirmation of human KCC2 transport modulators; HEK293-KCC2, thallium flux FluoZin2 fluorescence; actives lie on both sides; F/F0 rise rate, 10–20 s post-thallium; hit rate 23% among 3,700; normalized thallium flux at 10 µM; AID 1715; shares compounds with Cl transport mod;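 active = thallium flux slope more than 3 SD above or below the plate's solvent-only control mean, mostly below; inconclusive = the two repeat wells disagreed; inactive = no significant shift from solvent-only controls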;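 note: raw slope with 0.1% DMSO as baseline and bumetanide as block control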
HEK293 Tl flux – counter-screen for KCC2 modulators: effect in parental HEK293 cells. AID 1716. thallium flux FluoZin2, ouabain; baseline-ratio fluorescence slope, 10–20 s after thallium. shares compounds with Cl transport mod. thallium flux rate (normalised fluorescence) at 10 µM. hit rate 46% among 3,700;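 active = thallium flux rate significantly above the same plate's solvent-only control wells, beyond their mean plus 3 SD; inconclusive = the two replicate wells gave conflicting results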
KCC2 ouabain – modulates human KCC2 on retest with ouabain; shares compounds with Cl transport mod; HEK293-KCC2, thallium flux FluoZin2 fluorescence; bidirectional: low = inhibitor, high = activator; raw Tl+ flux slope (below DMSO = inhibition, above = activation) at 10 µM; hit rate 48% among 3,700; AID 1717;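 active = thallium flux slope beyond 3 SD from same-plate DMSO control mean in most replicates, usually higher, sometimes lower; inconclusive = repeat tests gave conflicting results; inactive = no significant difference from controls in most replicates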;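 note: slope of initial-normalized fluorescence between seconds 10 and 20 after thallium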
HEK293 Tl flux2 – counter-screen for KCC2 modulators: effect in parental HEK293 cells | shares compounds with Cl transport mod | thallium flux FluoZin-2 fluorescence slope | thallium flux slope at 10 µM | hit rate 33% among 3,700 | AID 1718;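 active = thallium flux slope above the same plate's solvent-control mean plus 3 SD in both duplicate wells; inconclusive = duplicate wells that disagreed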;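 note: run without ouabain in cells lacking the KCC2 cotransporter; slope of fluorescence scaled to its starting value between 10 and 20 s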
* hit, by the source's call; ? = inconclusive; . = not tested or not shown. Only some compounds are listed: those with a hit (about 3.7% of all), similar ones and a draw of the others.

SMILES	Redox H2O2 prof	ROMK primary	bCat nuc transl	MT stabilize HCS	Cl transport mod	KCC2 secondary	KCC2 bumet counter	KCC2 secondary2	HEK293 Tl flux	KCC2 ouabain	HEK293 Tl flux2
CCNC(=O)NC(=O)C(C)OC(=O)[C@H](C)NS(=O)(=O)c1c(C)c(C)cc(C)c1C (stereo partly drawn)	.	.	-1	.	0.028	.	.	.	.	.	.
CCn1c(NC(=O)c2ccccc2)nc2ccccc21	.	.	3	.	31*	0.0063	0.018*	0.032	0.016*	?	0.016*
COc1ccccc1NC(=O)COC(=O)/C=C/c1ccc2c(c1)OCO2	0	0.0071	1	2	-0.9	.	.	.	.	.	.
Cc1[nH]n2c(=O)cc(C(C)C)nc2c1-c1ccccc1	0	.	-4	1	6.7*	?	0.015*	?	?	?	0.011
CCCN1C(=O)/C(=C/c2ccc(C)o2)SC1=Nc1ccc(OC)cc1	2	.	-2	2	0.29	.	.	.	.	.	.
CCOC(=O)c1ccccc1NC(=O)C1COc2ccccc2O1 (stereo not drawn)	2	-0.5	1	2	-5.2*	0.0094	0.0048	0.03	0.0066	0.024	0.0097
CCN(CC)c1ccc(/C=C2\C(=O)N(c3ccc([N+](=O)[O-])cc3)N=C2N2CCOCC2)cc1	1	-0.02	.	3	0.25	.	.	.	.	.	.
CCOC(=O)NC(=S)Nc1ccc(OC)cc1	0	0.83	-6	2	15*	0.0078	0.021*	0.035	0.016*	?	0.017*
Oc1c(Cl)cc(Cl)cc1/C=N/NC(=S)NC1CC2C=CC1C2 (stereo not drawn)	.	.	-3	.	9.2*	0.0083	0.017*	0.028	0.011*	?	0.0097
COc1cc(O)cc(O)c1C(=O)/C=C/c1ccccc1	0	.	8	6	-1.7	.	.	.	.	.	.
N#Cc1cc2c([nH]c1=S)CCCCCC2	2	.	-2	3	6.4*	0.013*	0.022*	0.03	0.013*	?	?
COc1ccccc1NS(=O)(=O)c1cccc2cccnc12	-1	.	2	4	2.7*	0.0093	0.014*	0.035	?	0.023	?
Cn1cnc(S(=O)(=O)NCc2ccccc2)c1	0	0.16	-2	2	0.75	.	.	.	.	.	.
Cc1cccc(NC(=S)Nc2cccc(C)n2)n1	.	.	-2	.	0.013	.	.	.	.	.	.
Cc1nn(-c2ccccc2)c(C)c1/C=C/C(=O)OCC(=O)NC1CCS(=O)(=O)C1 (stereo not drawn)	-1	-0.18	1	2	.	0.0056	0.0044	0.027	0.0081	0.018	0.01
CN1CCN(Cc2c(O)ccc3occ(C(=O)c4ccccc4)c23)CC1	0	.	-2	3	.	.	.	.	.	.	.
CN(C)S(=O)(=O)c1cccc(NC(=S)N/N=C/c2ccco2)c1	.	.	1	.	6.3*	0.0067	0.0075*	0.027	0.0094*	0.019	0.012*
CC(CCc1ccccc1)NC(=S)NC(=O)c1ccco1 (stereo not drawn)	-1	1.2	1	2	103*	0.035*	0.09*	0.07*	0.07*	0.076*	0.068*
CCOc1ccc(/C=C2\SC(=S)NC2=O)cc1OC	0	-0.046	-1	3	9.4*	0.013*	0.02*	?	0.016*	0.023	0.012*
Cc1ccccc1C(=O)Nc1ccc(Br)c(C)n1	3	.	0	3	-0.46	.	.	.	.	.	.
